Assays:
[1] = Chemical stability in aqueous buffer containing 5% DMSO and 5% tween 80 at pH 7.4 assessed as compound recovery in anoxic conditions after 24 hrs by UPLC analysis; type: physicochemical; details: read-out: Stability
In short: (§1)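 Stability at 37 °C in aqueous buffer with 5% DMSO and 5% Tween 80 at pH 1.2, 6.8 or 7.4; percent recovery by HPLC/UPLC on BEH C18 column, water+0.1% TFA/acetonitrile gradient from 40% to 95% acetonitrile over 8 min, room temperature.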

[2] = tested on: NCI-H460; experiment: Antiproliferative activity against human NCI-H460 cells incubated for 24 hrs drug exposure measured after 48 hrs of recovery by sulforhodamine B assay; type: functional, cell-based
[3] = Chemical stability in aqueous buffer containing 5% DMSO and 5% tween 80 at pH 1.2 assessed as compound recovery in anoxic conditions after 12 hrs by UPLC analysis; type: physicochemical; details: pH 1.2, 12 h; in short: as §1
[4] = Chemical stability in aqueous buffer containing 5% DMSO and 5% tween 80 at pH 1.2 assessed as compound recovery in anoxic conditions after 3 hrs by UPLC analysis; type: physicochemical; details: read-out: Stability; in short: as §1
[5] = Solubility in water; type: physicochemical; details: buffer
[6] = Chemical stability in aqueous buffer containing 5% DMSO and 5% tween 80 at pH 6.8 assessed as compound recovery in anoxic conditions after 24 hrs by UPLC analysis; type: physicochemical; details: read-out: Stability; in short: as §1
[7] = tested on: A-431; experiment: Antiproliferative activity against human A431 cells incubated for 24 hrs drug exposure measured after 48 hrs of recovery by sulforhodamine B assay; type: functional, cell-based
[8] = Chemical stability in aqueous buffer containing 5% DMSO and 5% tween 80 at pH 6.8 assessed as compound recovery in anoxic conditions after 6 hrs by UPLC analysis; type: physicochemical; details: read-out: Stability; in short: as §1
[9] = Chemical stability in aqueous buffer containing 5% DMSO and 5% tween 80 at pH 7.4 assessed as compound recovery in anoxic conditions after 6 hrs by UPLC analysis; type: physicochemical; details: read-out: Stability; in short: as §1
[10] = tested on: Plasma; experiment: Prodrug conversion in mouse plasma assessed as drug concentration at 6 hrs in presence of esterase inhibitor PMSF; type: ADME, cell-free
In short: (§2)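 Prodrugs already shown stable at pH 1.2, 6.8 and 7.4 were incubated in murine plasma and sampled over time up to 6 h. A parallel incubation used murine plasma pretreated with the esterase inhibitor PMSF (phenylmethyl sulfonyl fluoride).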

[11] = tested on: Plasma; experiment: Prodrug conversion in mouse plasma assessed as drug concentration at 1 hr; type: ADME, cell-free; in short: as §2
[12] = tested on: Plasma; experiment: Prodrug conversion in mouse plasma assessed as drug concentration at 6 hrs; type: ADME, cell-free; in short: as §2
[13] = tested on: Plasma; experiment: Prodrug conversion in mouse plasma assessed as drug concentration at 0.5 hrs in presence of esterase inhibitor PMSF; type: ADME, cell-free
In short: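 Prodrug incubated with murine plasma pretreated with the esterase inhibitor PMSF, run alongside untreated plasma; release of parent followed over time.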

[14] = tested on: Plasma; experiment: Prodrug conversion in mouse plasma assessed as drug concentration at 3 hrs; type: ADME, cell-free; in short: as §2
[15] = tested on: Plasma; experiment: Prodrug conversion in mouse plasma assessed as drug concentration at 0.5 hrs; type: ADME, cell-free; in short: as §2

SMILES	remaining at 24 h [1] [%]	IC50 [2] [nM]	Stability [3]	remaining at 3 h [4] [%]	solubility [5]	remaining at 24 h [6] [%]	IC50 [7] [nM]	remaining at 6 h [8] [%]	remaining at 6 h [9] [%]	Drug metabolism [10] [%]	Drug metabolism [11] [%]	Drug metabolism [12] [%]	Drug metabolism [13] [%]	Drug metabolism [14] [%]	Drug metabolism [15] [%]
O=C(O)/C=C/c1ccc(-c2ccc(OCCN3CCOCC3)c(C34CC5CC(CC(C5)C3)C4)c2)cc1	> 99	> 10000	Stable	> 99	Insoluble	> 99	–	–	–	–	–	–	–	–	–
N#CCOc1ccc(-c2ccc(/C=C/C(=O)O)cc2)cc1C12CC3CC(CC(C3)C1)C2	> 99	850	Stable	> 99	Insoluble	> 99	–	–	–	–	–	–	–	–	–
COCCOCOc1ccc(-c2ccc(/C=C/C(=O)O)cc2)cc1C12CC3CC(CC(C3)C1)C2	–	4200	Stable	–	Insoluble	–	–	–	–	–	–	–	–	–	–
O=C(O)/C=C/c1ccc(-c2ccc(OCN3C(=O)c4ccccc4C3=O)c(C34CC5CC(CC(C5)C3)C4)c2)cc1	> 99	8400	Stable	> 99	Insoluble	> 99	–	–	–	–	–	–	–	–	–
CCCOC(=O)OCOc1ccc(-c2ccc(/C=C/C(=O)O)cc2)cc1C12CC3CC(CC(C3)C1)C2	> 99	320	Stable	> 99	Insoluble	> 99	–	–	–	–	–	–	–	–	–
CC(=O)Oc1ccc(-c2ccc(/C=C/C(=O)O)cc2)cc1C12CC3CC(CC(C3)C1)C2	> 99	260	Stable	> 99	Insoluble	> 99	530	–	–	–	–	–	–	–	–
CN1CCN(CCCC(=O)Oc2ccc(-c3ccc(/C=C/C(=O)O)cc3)cc2C23CC4CC(CC(C4)C2)C3)CC1	64	240	Stable	> 99	Insoluble	85	410	98	89	–	–	–	–	–	–
CC(C)[C@H](N)C(=O)Oc1ccc(-c2ccc(/C=C/C(=O)O)cc2)cc1C12CC3CC(CC(C3)C1)C2.Cl	12	510	Stable	> 99	Insoluble	39	410	92	62	–	–	–	–	–	–
O=C(O)/C=C/c1ccc(-c2ccc(OC(=O)COCCOCCOCC(=O)O)c(C34CC5CC(CC(C5)C3)C4)c2)cc1	> 99	170	Stable	> 99	Insoluble	> 99	330	–	–	–	–	–	–	–	–
CCCCCCCCCCC(=O)Oc1ccc(-c2ccc(/C=C/C(=O)O)cc2)cc1C12CC3CC(CC(C3)C1)C2	> 99	1540	Stable	> 99	Insoluble	> 99	–	–	–	–	–	–	–	–	–
CCCCC/C=C/C/C=C/CCCCCCCC(=O)Oc1ccc(-c2ccc(/C=C/C(=O)O)cc2)cc1C12CC3CC(CC(C3)C1)C2	–	7800	Stable	–	Insoluble	–	–	–	–	–	–	–	–	–	–
NC1(C(=O)Oc2ccc(-c3ccc(/C=C/C(=O)O)cc3)cc2C23CC4CC(CC(C4)C2)C3)CC1.O=C(O)C(F)(F)F	62	100	Stable	> 99	Insoluble	> 99	400	–	88	97.77	96.87	96.31	87.31	96.66	97.02
O=C(O)/C=C/c1ccc(-c2ccc(OC(=O)C3CC3)c(C34CC5CC(CC(C5)C3)C4)c2)cc1	> 99	850	Stable	> 99	Insoluble	> 99	–	–	–	99.76	100	100	43.95	100	100
CC(C)NC(=O)Oc1ccc(-c2ccc(/C=C/C(=O)O)cc2)cc1C12CC3CC(CC(C3)C1)C2	> 99	5000	Stable	> 99	Insoluble	> 99	–	–	–	–	–	–	–	–	–
CNCCNC(=O)Oc1ccc(-c2ccc(/C=C/C(=O)O)cc2)cc1C12CC3CC(CC(C3)C1)C2.Cl	36	240	Stable	> 99	Insoluble	69	320	92	76	17.55	99.8	99.95	1.35	99.94	96.23
O=C(O)/C=C/c1ccc(-c2ccc(OC(=O)NC3CCN(C(=O)OCc4ccccc4)CC3)c(C34CC5CC(CC(C5)C3)C4)c2)cc1	> 99	5000	Stable	> 99	Insoluble	> 99	–	–	–	–	–	–	–	–	–
O=C(O)/C=C/c1ccc(-c2ccc(OC(=O)NCC(=O)O)c(C34CC5CC(CC(C5)C3)C4)c2)cc1	> 99	3000	Stable	> 99	Insoluble	> 99	–	–	–	–	–	–	–	–	–
CCCCCCCCCCCNC(=O)Oc1ccc(-c2ccc(/C=C/C(=O)O)cc2)cc1C12CC3CC(CC(C3)C1)C2	> 99	1390	Stable	> 99	Insoluble	> 99	–	–	–	–	–	–	–	–	–
CC(C)C[C@H](NC(=O)Oc1ccc(-c2ccc(/C=C/C(=O)O)cc2)cc1C12CC3CC(CC(C3)C1)C2)C(=O)NCC(=O)O	> 99	3500	Stable	> 99	Insoluble	> 99	–	–	–	–	–	–	–	–	–

Reference: ChEMBL document CHEMBL1955854, “New retinoid derivatives as back-ups of Adarotene” (Bioorg Med Chem, 2012)
